M4 ag – human M4 muscarinic receptor agonists, primary screen, CHO-K1 cells, Fluo-8 calcium fluorescence | 360,000 tested, 0.14% active | AID 624127, 2012 | activation, % at 3 µM | Muscarinic acetylcholine receptor M4 (Homo sapiens), P08173 | CHO-K1 hM4/Gqi5; vehicle 0%, full acetylcholine response 100%;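 active = activation above the run mean over all test wells plus 3 SD, cut at about 32% in these data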;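 also: peak over basal fluorescence ratio per well then scaled between controls; 0% = DMSO wells and 100% = acetylcholine at EC100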
M5 PAM – human M5 muscarinic receptor positive allosteric modulators, primary screen, CHO-K1 cells, Fluo-8 calcium fluorescence; Muscarinic acetylcholine receptor M5 (Homo sapiens), P08912; CHO-K1 hM5, ACh EC20 PAM; 0% = ACh EC20, 100% = ACh EC100; activation, % at 3 µM; 360,000 tested, 0.3% active; AID 624038, 2012;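 active = activation above the run cutoff, the mean activation of all test compounds plus 3 SD, cut at about 18% in these data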
Target sequence (P08912 whole entry, looked up): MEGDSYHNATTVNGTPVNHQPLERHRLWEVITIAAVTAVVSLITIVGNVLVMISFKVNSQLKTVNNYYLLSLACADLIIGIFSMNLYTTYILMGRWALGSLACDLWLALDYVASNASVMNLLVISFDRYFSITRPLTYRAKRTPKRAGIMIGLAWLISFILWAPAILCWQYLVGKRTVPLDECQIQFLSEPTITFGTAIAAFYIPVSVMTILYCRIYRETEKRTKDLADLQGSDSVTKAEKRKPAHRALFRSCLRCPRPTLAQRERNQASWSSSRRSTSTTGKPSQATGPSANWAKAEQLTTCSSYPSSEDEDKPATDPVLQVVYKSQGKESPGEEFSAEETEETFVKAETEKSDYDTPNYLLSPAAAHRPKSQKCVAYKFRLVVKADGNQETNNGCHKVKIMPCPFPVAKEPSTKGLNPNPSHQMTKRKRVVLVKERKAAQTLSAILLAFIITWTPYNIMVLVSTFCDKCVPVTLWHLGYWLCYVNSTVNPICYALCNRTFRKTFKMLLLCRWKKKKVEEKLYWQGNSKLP
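Replicates: One well per compound, no replicates | System: Human M5 receptor in CHO-K1 cells | Benchmarks: Low control EC20 acetylcholine (0%), high control EC100 acetylcholine (100%) | Probe or stimulus: Acetylcholine, EC20 level | Times: Fluo-8 loading 80 min at 37 °C plus 30 min room temperature | Signal: Intracellular calcium via Fluo-8 fluorescence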
CHRM4 PAM – human M4 muscarinic receptor positive allosteric modulators, primary screen, CHO-K1 cells, Fluo-8 calcium fluorescence; 360,000 tested, 0.4% active; CHO-K1 hM4/Gqi5, ACh EC20; 0% = ACh EC20, 100% = maximal ACh; Muscarinic acetylcholine receptor M4 (Homo sapiens), P08173; activation, % at 3 µM;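 active = activation above its plate's cutoff, the mean activation of sample wells plus 3 SD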
M5 antag – human M5 muscarinic receptor antagonists, primary screen, CHO cells, Fluo-8 calcium fluorescence; Muscarinic acetylcholine receptor M5 (Homo sapiens), P08912; CHO-hM5 cells, ACh EC80; inhibition, % at 3 µM; 360,000 tested, 0.59% active; AID 624040, 2012;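 active = inhibition above a per-plate cutoff, the mean of that plate's test compounds plus 3 SD, cut at about 27% in these data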;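 also: 0% = acetylcholine EC80 with DMSO and 100% = DMSO without agonist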
M5 ag – human M5 muscarinic receptor agonists, primary screen, CHO-K1 cells, Fluo-8 calcium fluorescence; activation, % at 3 µM; 360,000 tested, 0.19% active; Muscarinic acetylcholine receptor M5 (Homo sapiens), P08912; CHO-K1 hM5 cells; 0% DMSO wells, 100% maximal acetylcholine response;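 active = activation above the run's mean over test compounds plus 3 SD, cut at about 23% in these data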;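 also: signal is peak over basal fluorescence ratio across the kinetic read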
CHRM4 antagonist – human M4 muscarinic receptor antagonists, primary screen, CHO cells, Fluo-8 calcium fluorescence; AID 624125, 2012; CHO-hM4 cells, ACh EC80; 360,000 tested, 0.73% active; inhibition, % at 3 µM; Muscarinic acetylcholine receptor M4 (Homo sapiens), P08173;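 active = inhibition above its plate's cutoff, the mean inhibition of sample wells plus 3 SD, cut at about 27% in these data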;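 also: 0% = acetylcholine EC80 with DMSO and 100% = DMSO without agonist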
Numbers without * were called inactive; ! = not confirmed by another sample. Hits are enriched below; roughly 1.9% of the tested compounds scored in any of these assays.

SMILES | M4 ag | M5 PAM | CHRM4 PAM | M5 antag | M5 ag | CHRM4 antagonist
O=C(COc1ccc(Cl)cc1)Nc1ncc([N+](=O)[O-])s1 | 13.2 | -19.6 | -6.0 | 31.0* | 4.1 | 1.9
Cc1cc(=O)[nH]c(SCC(=O)Nc2c(C)n(C)n(-c3ccccc3)c2=O)n1 | -0.5 | -1.2 | -3.4 | 6.3 | 2.0 | -1.1
C[N+]1(CC(=O)OC2CCCCCCCCCCC2)CCCC1 | 0.1 | -17.5 | -23.4 | 25.4 | -12.1 | 35.4*
COc1ccccc1N1CCN(C(=O)c2oc3ccccc3c2C)CC1 | 13.5 | -5.8 | -10.1 | 4.6 | 0.9 | 9.9
N#Cc1ccc(NC(=O)Cn2cnc(S(=O)(=O)N3CCCC3)c2)cc1 | 0.0 | -2.7 | 3.0 | 21.1 | -4.5 | -9.0
O=C1c2ccccc2C(=O)c2cc(N3CCCCC3)ccc21 | 10.7 | -13.2 | 3.4 | 34.4* | 72.0* | 1.6
CCOc1cc(/C=N\NC(=O)CC(=O)NCCc2ccccc2)ccc1O | 16.6 | -19.3 | -7.2 | 29.2* | -1.4 | 6.8
COCc1cc(C)c2c(N)c(C#N)sc2n1 | 0.7 | 6.3 | 33.7* | 3.1 | 0.4 | 8.7
O=C(Nc1ccc2nc(-c3ccco3)c(-c3ccco3)nc2c1)N1CCN(c2ccccn2)CC1 | 12.0 | 19.9* | -14.9 | 25.2 | 1.6 | 7.8
COc1cc(CCNC(=O)CCCn2c(=O)c3cccn3c3cccnc32)cc(OC)c1OC | 4.4 | -2.1 | 7.3 | 7.5 | -2.0 | -2.0
CCOC(=O)C1CCN(C2CCN(Cc3nc(-c4ccccc4)no3)CC2)CC1 | 3.9 | -7.2 | -11.3 | 8.7 | -5.5 | -0.4
Cc1cccc(S(=O)Cc2ccc(C(=O)N3CCN(C(=O)c4ccco4)CC3)o2)c1 (stereo not drawn) | 3.6 | 22.2* | 0.7 | -8.2 | 2.9 | -17.0
COc1ccc(C)cc1S(=O)(=O)N1CCC(C(=O)NC2CCCC2)CC1 | 4.4 | -0.8 | 20.3* | 4.3 | 2.9 | -5.5
Cc1nn(CC(=O)NCCCc2ccccc2)c(=O)c2cc3occc3n12 | 0.2 | 7.4 | 15.3 | -8.6 | -3.4 | -23.0
CC(=O)Nc1c(Cl)cnn(-c2ccccc2)c1=O | 0.6 | 21.9* | -6.2 | -10.7 | -0.1 | -12.8
C(=C\c1ccccc1)/CN1CCN(C(c2ccccc2)c2nnnn2C2CCCC2)CC1 (stereo not drawn) | 3.9 | -22.1 | -14.1 | 44.2* | -7.7 | 13.6
O=C(Nc1nnc(CCS(=O)(=O)c2ccc3ccccc3c2)s1)c1cccs1 | 1.1 | 1.2 | 21.2* | -3.5 | -2.5 | -6.8
O=C(CN1C(=O)CSC1=O)c1ccccc1 | 0.9 | 44.8* | 8.7 | -6.0 | -2.7 | -11.5
CN1CCN(C2=Cc3ccccc3Sc3cc(F)ccc32)CC1 | 5.4 | -42.9 | -16.4 | 27.7* | -13.1 | 20.8
Cc1cccc(N(C)C(=O)C2CCCN2S(=O)(=O)c2cccc3nsnc23)c1 (stereo not drawn) | 0.2 | 2.3 | 9.1 | -1.4 | 3.0 | 28.6*
CCOC(=O)[C@@H]1[C@H]2COc3ccccc3[C@@H]2N2C(=O)N(c3ccc(OC)cc3)C(=O)[C@@]12C | 3.0 | 6.9 | 8.4 | 3.2 | 1.8 | 1.8
COc1cccc(C(CNC(=O)C(c2ccccc2)c2ccccc2)N(C)C)c1 (stereo not drawn) | 1.1 | -12.7 | -15.0 | 18.8 | -6.9 | 8.1
Cc1ccc(S(=O)(=O)/N=C2/NC(=O)/C(=C/c3cc([N+](=O)[O-])ccc3O)S2)cc1 | 108.4* | -18.0 | -26.3 | 8.2 | 49.0* | 29.8*
CSc1ccc2c(c1)C(N1CCN(C)CC1)Cc1ccccc1S2 (stereo not drawn) | 25.1 | -18.4 | -17.9 | 70.5* | 4.5 | 55.1*
O=C(NCc1ccccn1)C(=O)N/N=C/c1ccccc1O | -1.2 | 3.8 | -7.9 | -2.9 | -4.0 | 46.6*
SMILES | M4 ag | M5 PAM | CHRM4 PAM | M5 antag | M5 ag | CHRM4 antagonist
Cc1ccc(S(=O)(=O)Nc2cccc(/C=C/C(=O)O)c2)cc1 | 0.9 | 46.4* | 7.5 | -1.4 | -2.7 | -0.3
COc1cc(/C=C2\SC(=S)N(NS(=O)(=O)c3ccccc3)C2=O)ccc1O | 10.2 | -6.3 | -8.1 | 13.1 | 11.6 | 3.5
O=C(NC1CCCC1)C(c1ccccc1)n1c(-c2cccc3ccccc23)nc2ccccc21 (stereo not drawn) | -1.0 | -18.0 | -15.0 | -0.9 | -4.3 | 73.8*
NC(=O)c1ccsc1NC(=O)COC(=O)/C=C/c1ccccc1 | 26.8 | -30.4 | -15.8 | 23.2 | 6.8 | 21.6
Cc1ccc(O)c(C(=O)c2cnc3c(c2)c(=O)n(C)c(=O)n3C)c1 | 1.6 | 2.8 | 5.5 | 5.0 | 0.0 | -3.0
COc1ccc(-c2c(C)oc3c(CN4CCOCC4)c(O)ccc3c2=O)cc1 | 1.2 | 2.8 | -9.9 | 2.2 | -4.1 | -8.5
CCCCCCCCCCCCCCCC[n+]1cccc(C(=O)N(CC)CC)c1 | 0.8 | -33.1 | -10.9 | 43.4*! | -8.4 | 41.3*
O=C(NCCC(=O)N1CCN(c2ccc(F)cc2)CC1)c1ccco1 | 0.3 | 1.7 | -3.9 | 2.6 | -0.4 | -1.8
COc1ccc(NC(=S)NC(NC(=O)c2cccc(C)c2)C(Cl)(Cl)Cl)c([N+](=O)[O-])c1 (stereo not drawn) | 3.4 | -7.3 | 0.8 | -1.9 | 0.7 | -2.7
O=C(c1ccccc1)c1ccccc1N1C(=O)C=CC1=O | 8.6 | 3.3 | -40.5 | 6.2 | 4.1 | 71.8*
Cc1cc(C)nc(Nc2ncc(O)n2-c2ccccc2)n1 | 0.9 | 0.8 | -6.6 | 2.3 | 0.5 | 8.9
Cc1ccc(C)c(NS(=O)(=O)c2cc(C(=O)NCc3ccccn3)ccc2C)c1 | 3.9 | -2.1 | 5.1 | -7.0 | -2.3 | -4.7
O=C(NC(c1ccccc1)C(Cl)Cl)c1ccccc1 (stereo not drawn) | 1.0 | 4.9 | -7.0 | -3.0 | -0.4 | -3.3
O=C(NN1C(=O)/C(=C/c2ccc(O)cc2)SC1=S)c1cccc(O)c1 | 13.3 | -4.8 | -8.0 | 11.2 | 25.1* | 13.8
CN1CCN(NC(=O)Nc2cc(Cl)cc(Cl)c2)CC1 | 11.6 | -10.1 | -4.2 | 43.8* | -3.2 | 10.6
COc1ccccc1N(C(=O)c1ccco1)C(C(=O)NC1CCCC1)c1ccncc1 (stereo not drawn) | 2.1 | 3.7 | 1.0 | 4.9 | -2.4 | -1.9
COCCNC(=O)C1CCCN(Cc2ccccc2)CC1 (stereo not drawn) | 0.2 | -0.5 | 4.0 | 7.0 | -0.6 | -11.6

Source: PubChem (The Scripps Research Institute Molecular Screening Center)
